Measurements reported in ChEMBL document CHEMBL1140695, “Endomorphin-2 with a beta-turn backbone constraint retains the potent micro-opioid receptor agonist properties” (J Med Chem, 2008).

Key:
[1] = target: Mu-type opioid receptor (Rattus norvegicus) (UniProt P33535); test: Agonist activity at mu opioid receptor in rat brain assessed as maximal stimulation of [35S]GTP-gamma-S binding relative to basal level; format: functional, tissue-based
How it was run: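 [35S]GTPγS binding in rat brain membrane fractions, reversal tested with naloxone 1 µM.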

[2] = Stability in rat brain assessed as half life; format: ADME, tissue-based
How it was run: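 Peptides incubated in rat brain homogenate lacking cerebellum. Digestion mixtures analysed by RP-HPLC; velocity constants and half-lives calculated assuming pseudo-first-order kinetics.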

Mu-type opioid receptor [3] = target: Mu-type opioid receptor (Rattus norvegicus, UniProt P33535); test: Displacement of [3H]DAMGO from mu opioid receptor in Wistar rat brain after 45 mins
Chain of Mu-type opioid receptor (Rattus norvegicus, UniProt P33535) (P33535 whole entry): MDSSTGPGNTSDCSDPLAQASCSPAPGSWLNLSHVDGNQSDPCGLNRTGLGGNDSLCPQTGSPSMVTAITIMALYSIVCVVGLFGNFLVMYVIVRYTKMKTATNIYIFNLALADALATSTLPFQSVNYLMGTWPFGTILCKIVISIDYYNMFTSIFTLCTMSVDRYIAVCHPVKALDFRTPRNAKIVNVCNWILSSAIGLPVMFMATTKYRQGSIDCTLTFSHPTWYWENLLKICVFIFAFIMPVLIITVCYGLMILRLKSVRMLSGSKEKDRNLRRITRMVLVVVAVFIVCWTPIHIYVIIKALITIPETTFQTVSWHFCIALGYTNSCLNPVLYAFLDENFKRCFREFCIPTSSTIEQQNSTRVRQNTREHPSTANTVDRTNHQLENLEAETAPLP
How it was run: (§1)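 Radioligand binding on a crude membrane fraction of Wistar rat forebrain.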

[4] = target: Delta-type opioid receptor (Rattus norvegicus, UniProt P33533); test: Displacement of [3H]deltorphin 2 from delta opioid receptor in Wistar rat brain after 45 mins; how it was run: as §1
Chain of Delta-type opioid receptor (P33533 whole entry): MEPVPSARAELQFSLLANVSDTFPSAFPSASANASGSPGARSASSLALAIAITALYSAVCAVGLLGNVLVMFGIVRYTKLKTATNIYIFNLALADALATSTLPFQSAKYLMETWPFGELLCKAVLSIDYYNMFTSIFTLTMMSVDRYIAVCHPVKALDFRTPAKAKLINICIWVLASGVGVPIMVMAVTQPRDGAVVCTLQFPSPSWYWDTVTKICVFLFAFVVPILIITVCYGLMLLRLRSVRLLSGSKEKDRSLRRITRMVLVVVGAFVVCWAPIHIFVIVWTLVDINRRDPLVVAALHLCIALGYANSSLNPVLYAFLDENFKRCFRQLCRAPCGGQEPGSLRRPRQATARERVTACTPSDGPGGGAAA

[5] = target: Mu-type opioid receptor (Rattus norvegicus) (UniProt P33535); conditions: Brain
[6] = target: Mu-type opioid receptor (Homo sapiens) (UniProt P35372); conditions: CHO
Chain of Mu-type opioid receptor (Homo sapiens) (P35372 whole entry): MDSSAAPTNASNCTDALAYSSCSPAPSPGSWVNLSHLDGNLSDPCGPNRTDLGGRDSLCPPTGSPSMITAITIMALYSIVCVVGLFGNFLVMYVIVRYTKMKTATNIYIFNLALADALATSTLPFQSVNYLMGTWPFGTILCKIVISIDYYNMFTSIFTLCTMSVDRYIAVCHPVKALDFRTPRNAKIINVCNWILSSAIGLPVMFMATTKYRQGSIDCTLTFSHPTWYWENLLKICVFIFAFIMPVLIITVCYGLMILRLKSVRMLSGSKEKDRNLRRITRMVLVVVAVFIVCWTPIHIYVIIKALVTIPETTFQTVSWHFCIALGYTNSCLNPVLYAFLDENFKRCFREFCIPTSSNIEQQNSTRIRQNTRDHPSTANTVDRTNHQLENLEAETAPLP

Mu-type opioid receptor [7] = target: Mu-type opioid receptor (Mus musculus, UniProt P42866); test: Agonist activity at mu opioid receptor in NMRI mouse vas deferens assessed as inhibition of electrically-stimulated muscle contraction; format: functional, tissue-based
Chain of Mu-type opioid receptor (Mus musculus, UniProt P42866) (P42866 whole entry): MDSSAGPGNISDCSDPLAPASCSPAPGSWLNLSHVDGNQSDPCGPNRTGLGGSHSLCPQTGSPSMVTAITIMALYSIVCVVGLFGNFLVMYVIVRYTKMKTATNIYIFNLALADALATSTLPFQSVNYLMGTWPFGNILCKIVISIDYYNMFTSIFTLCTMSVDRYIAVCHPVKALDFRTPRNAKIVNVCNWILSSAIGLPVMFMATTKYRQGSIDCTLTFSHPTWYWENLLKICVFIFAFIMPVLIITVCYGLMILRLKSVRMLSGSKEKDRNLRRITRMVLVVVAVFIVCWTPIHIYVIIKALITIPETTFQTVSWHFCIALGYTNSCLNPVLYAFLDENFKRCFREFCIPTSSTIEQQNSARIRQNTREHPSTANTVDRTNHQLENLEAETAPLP
How it was run: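 Mouse vas deferens preparation; agonist potency. Values are means ± S.E.M of 3–7 independent duplicate experiments.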

Chain of Mu-type opioid receptor (Rattus norvegicus) (P33535 whole entry): as the sequence (P33535 whole entry) above

Row | Compound | Emax [1] [%] | half-life [2] [h] | Ki (Mu-type opioid receptor [3]) [nM] | Ki [4] [nM] | Log10ED50 [5] | Log10ED50 [6] | IC50 (Mu-type opioid receptor [7]) [nM]
1 | CN1CC[C@]23c4c5ccc(O)c4O[C@H]2[C@@H](O)C=C[C@H]3[C@H]1C5 | 134 | – | – | – | – | – | –
2 | NC(=O)[C@H](Cc1ccccc1)NC(=O)[C@H](Cc1ccccc1)NC(=O)[C@@H]1CCCN1C(=O)[C@@H](N)Cc1ccc(O)cc1 [ENDOMORPHIN 2] | – | 0.0633 | – | – | – | – | –
3 | NC(=O)[C@H](Cc1ccccc1)NC(=O)CN1Cc2ccccc2C[C@@]2(CCCN2C(=O)[C@@H](N)Cc2ccc(O)cc2)C1=O | – | > 24 | 8.73 | 2.31 | – | – | –
4 | C[C@@H](NC(=O)[C@@H](N)Cc1ccc(O)cc1)C(=O)NCC(=O)N(C)[C@@H](Cc1ccccc1)C(=O)NCCO | 169 | – | – | – | – | – | –
5 | NC(=O)[C@H](Cc1ccccc1)NC(=O)CN1Cc2ccccc2C[C@H](NC(=O)[C@@H](N)Cc2ccc(O)cc2)C1=O | – | 0.0117 | 0.373 | 0.778 | – | – | –
6 | NC(=O)[C@H](Cc1ccccc1)NC(=O)CN1Cc2ccccc2C[C@@H](NC(=O)[C@@H](N)Cc2ccc(O)cc2)C1=O | – | 3.3 | 2.25 | 2.96 | – | – | –
7 | NC(=O)[C@H](Cc1ccccc1)NC(=O)CN1Cc2ccccc2C[C@]2(CCCN2C(=O)[C@@H](N)Cc2ccc(O)cc2)C1=O | 134 | > 24 | 0.0293 | > 10 | 6.74 | 6.88 | 49.8
